From ChEMBL document CHEMBL5335790, “Design, synthesis and biological evaluation of novel 2,4-thiazolidinedione derivatives able to target the human BAG3 protein” (Eur J Med Chem, 2023)
Calls of active or inactive are those of the source. The rule behind the calls is not given here.

What was measured:
[1] = molecular target: T1, BAG family molecular chaperone regulator 3 (Homo sapiens, UniProt O95817); assay: Binding affinity to CM4 sensorchip immobilized C-terminal His tagged human BAG3 transfected in HEK293T cells assessed as signal saturation at 50 uM by SPR analysis
T1 sequence (O95817 whole entry): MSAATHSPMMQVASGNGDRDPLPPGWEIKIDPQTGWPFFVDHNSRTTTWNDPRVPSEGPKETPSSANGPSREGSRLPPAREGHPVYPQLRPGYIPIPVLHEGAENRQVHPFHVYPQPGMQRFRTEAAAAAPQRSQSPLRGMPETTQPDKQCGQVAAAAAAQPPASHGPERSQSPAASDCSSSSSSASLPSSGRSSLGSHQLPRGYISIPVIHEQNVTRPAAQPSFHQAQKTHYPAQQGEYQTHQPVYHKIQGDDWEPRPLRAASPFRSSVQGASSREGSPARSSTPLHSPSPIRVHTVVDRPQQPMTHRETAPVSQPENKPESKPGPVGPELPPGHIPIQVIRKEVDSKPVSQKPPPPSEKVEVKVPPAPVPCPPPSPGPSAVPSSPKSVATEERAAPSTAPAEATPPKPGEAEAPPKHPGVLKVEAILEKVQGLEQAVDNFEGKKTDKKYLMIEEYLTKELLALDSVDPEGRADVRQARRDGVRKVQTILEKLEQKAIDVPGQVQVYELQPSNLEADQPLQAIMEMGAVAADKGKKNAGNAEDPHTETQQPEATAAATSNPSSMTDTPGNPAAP

[2] = molecular target: T1, BAG family molecular chaperone regulator 3; assay: Binding affinity to C-terminal His tagged human BAG3 transfected in HEK293T cells assessed as intermolecular nuclear overhauser effect mediated protein magnetization at 125 uM by waterLOGSY experiment; format: cell-based
Method in brief: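 Ligand-observed NMR in 50 mM sodium phosphate pH 7.8, 150 mM NaCl, 0.04% NaN3, 1.3% DMSO-d6, 5% D2O. Compound at 125 µM with 5 µM BAG3-His (HEK-293T expressed, purified by IMAC and SEC), each also run without protein. WaterLOGSY used 240 scans, 1.5 s mixing and water inversion at 4.7 ppm. STD used 256 scans with protein saturation at 0.4 ppm.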

HD-MB03 [3] = assay: Antiproliferative activity against human HD-MB03 cells assessed as cell growth inhibition incubated for 72 hrs by resazurin dye based analysis; format: functional
Method in brief: (§1)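 Cells seeded at 2000/well, treated 24 h later with compounds in a 6-point 2-fold dose series, duplicate wells, two independent experiments. After 72 h, resazurin was added at 44 µM final for 3 h at 37 °C and fluorescence was read at 590 nm. Viability was normalized to 1 µM bortezomib (positive) and 0.5% DMSO (negative) controls. GI50 is the mean ± SEM of dose-response curves.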

RS4-11 = assay: Antiproliferative activity against human RS4-11 cells assessed as cell growth inhibition incubated for 72 hrs by resazurin dye based analysis; format: functional; method in brief: as §1
[4] = Cytotoxicity against resting human PBMC cells assessed as cell growth inhibition incubated for 72 hrs by MTT assay; format: toxicity, cell-based
HD-MB03 [5] = assay: Induction of cell cycle arrest in human HD-MB03 cells assessed as accumulation of cells at S phase at 10 uM incubated for 48 hrs by RNase/PI staining based cytofluorimetric analysis (reference value: 40.9%); format: functional
HD-MB03 [6] = assay: Induction of cell cycle arrest in human HD-MB03 cells assessed as accumulation of cells at G1 phase at 10 uM incubated for 72 hrs by RNase/PI staining based cytofluorimetric analysis (reference value: 54.7%); format: functional
HD-MB03 [7] = assay: Induction of cell cycle arrest in human HD-MB03 cells assessed as accumulation of cells at S phase at 10 uM incubated for 72 hrs by RNase/PI staining based cytofluorimetric analysis (reference value: 40.9%); format: functional
HD-MB03 [8] = assay: Induction of autophagy in human HD-MB03 cells assessed as increase in LC3 green fluorescence at 20 uM incubated for 24 hrs by immunofluorescence analysis; format: functional, cell-based
Method in brief: (§2)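 HD-MB03 cells transfected with a fluorescent LC3 plasmid, then treated 24 h later with 20 µM, alone or with chloroquine, for 24 h. Live cells stained 30 min with 50 nM LysoTracker Red and 10 µM Hoechst, then imaged by confocal microscopy. Fluorescence per field was expressed relative to DMSO control set to 1. Mean ± SD of three experiments; 2-way ANOVA.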

HD-MB03 [9] = assay: Induction of autophagy in human HD-MB03 cells assessed as increase in LC3 green fluorescence at 20 uM incubated for 24 hrs in presence of chloroquine by immunofluorescence analysis; format: functional, cell-based; method in brief: as §2
HD-MB03 [10] = assay: Induction of apoptosis in human HD-MB03 cells assessed as increase in total apoptotic cells at 20 uM incubated for 24 hrs in presence of chloroquine by Annexin V-FITC/PI staining based cytofluorimetric analysis; format: functional, cell-based
Method in brief: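 HD-MB03 cells exposed to 20 µM with or without chloroquine for 24 h, then stained with annexin V-FITC and PI for flow cytometry. Mean ± SEM of three independent experiments.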

HD-MB03 [11] = assay: Induction of autophagy in human HD-MB03 cells assessed as autophagic vacuole formation at 20 uM incubated for 24 hrs by bright field imaging analysis; format: functional, cell-based
HD-MB03 [12] = assay: Induction of autophagy in human HD-MB03 cells assessed as autophagic vacuole formation in presence of chloroquine at 20 uM incubated for 24 hrs by bright field imaging analysis; format: functional, cell-based
HD-MB03 [13] = assay: Sensitization of chemotherapy induced cytotoxicity against human HD-MB03 cells assessed as inhibition of cell growth at 1.25 uM incubated for 72 hrs in presence of 2 unit of vincristine, etoposide, cisplatin, cyclophosphamide by resazurin dye based analysis (reference value: 97.7 +/- 1.3%); format: functional
HD-MB03 [14] = assay: Sensitization of chemotherapy induced cytotoxicity against human HD-MB03 cells assessed as inhibition of cell growth at 5 uM incubated for 72 hrs in presence of 0.25 unit of vincristine, etoposide, cisplatin, cyclophosphamide by resazurin dye based analysis (reference value: 73.44 +/- 0.92%); format: functional
HD-MB03 [15] = assay: Sensitization of chemotherapy induced cytotoxicity against human HD-MB03 cells assessed as inhibition of cell growth at 5 uM incubated for 72 hrs in presence of 0.5 unit of vincristine, etoposide, cisplatin, cyclophosphamide by resazurin dye based analysis (reference value: 83.74+/- 0.54%); format: functional
HD-MB03 [16] = assay: Sensitization of chemotherapy induced cytotoxicity against human HD-MB03 cells assessed as inhibition of cell growth at 5 uM incubated for 72 hrs in presence of 2 unit of vincristine, etoposide, cisplatin, cyclophosphamide by resazurin dye based analysis (reference value: 97.7 +/- 1.3%); format: functional
HD-MB03 [17] = assay: Sensitization of chemotherapy induced cytotoxicity against human HD-MB03 cells assessed as inhibition of cell growth at 10 uM incubated for 72 hrs in presence of 0.5 unit of vincristine, etoposide, cisplatin, cyclophosphamide by resazurin dye based analysis (reference value: 83.74+/- 0.54%); format: functional
HD-MB03 [18] = assay: Sensitization of chemotherapy induced cytotoxicity against human HD-MB03 cells assessed as inhibition of cell growth at 10 uM incubated for 72 hrs in presence of 1 unit of vincristine, etoposide, cisplatin, cyclophosphamide by resazurin dye based analysis (reference value: 91.53 +/- 1.15%); format: functional
HD-MB03 [19] = assay: Sensitization of chemotherapy induced cytotoxicity against human HD-MB03 cells assessed as inhibition of cell growth at 10 uM incubated for 72 hrs in presence of 2 unit of vincristine, etoposide, cisplatin, cyclophosphamide by resazurin dye based analysis (reference value: 97.7 +/- 1.3%); format: functional
HD-MB03 [20] = assay: Sensitization of chemotherapy induced cytotoxicity against human HD-MB03 cells assessed as inhibition of cell growth at 20 uM incubated for 72 hrs in presence of 0.25 unit of vincristine, etoposide, cisplatin, cyclophosphamide by resazurin dye based analysis (reference value: 73.44 +/- 0.92%); format: functional
HD-MB03 [21] = assay: Cytotoxicity against human HD-MB03 cells assessed as inhibition of cell growth at 1.25 uM incubated for 72 hrs by resazurin dye based analysis relative to control; format: functional
Method in brief: (§3)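 Resazurin viability in HD-MB03 cells, 2000/well, single-agent arm of the 6x6 matrix. Inhibitor was added 24 h after seeding, in a 6-point 2-fold series, duplicates, two independent experiments. After 72 h exposure, resazurin was added at 44 µM final for 3 h at 37 °C and fluorescence read at 590 nm. Viability normalized to 1 µM bortezomib and 0.5% DMSO controls.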

HD-MB03 [22] = assay: Cytotoxicity against human HD-MB03 cells assessed as inhibition of cell growth at 10 uM incubated for 72 hrs by resazurin dye based analysis relative to control; format: functional; method in brief: as §3

In the case of `CC(C(=O)N1CCOCC1)N1C(=O)S/C(=C\c2cccc(O)c2O)C1=O` (racemic), the Activity [1] is reported as “Active”, the Activity [2] is reported as “Active” and the GI50 (HD-MB03 [3]) is reported as 11.2 µM. The GI50 (RS4-11) was 6.7 µM, the GI50 at 72 h [4] was over 100 µM and the Activity (HD-MB03 [5]) was 41.44%. For the same compound, the Activity (HD-MB03 [6]) was 74%, the Activity (HD-MB03 [7]) was 24.8% and the Activity (HD-MB03 [8]) was “Active”. The Activity (HD-MB03 [9]) was “inactive”, the Activity (HD-MB03 [10]) was “Active” and the Activity (HD-MB03 [11]) was “Active”. For the same compound, the Activity (HD-MB03 [12]) was “inactive”, the inhibition at 1.25 µM (HD-MB03 [13]) was 96.6% and the inhibition at 5 µM (HD-MB03 [14]) was 76.7%. For the same compound, the inhibition at 5 µM (HD-MB03 [15]) was 88.4%, the inhibition at 5 µM (HD-MB03 [16]) was 95.2% and the inhibition at 10 µM (HD-MB03 [17]) was 89.1%. For the same compound, the inhibition at 10 µM (HD-MB03 [18]) was 92%, the inhibition at 10 µM (HD-MB03 [19]) was 93.2% and the inhibition at 20 µM (HD-MB03 [20]) was 80.8%. The inhibition at 1.25 µM (HD-MB03 [21]) was -11.8% and the inhibition at 10 µM (HD-MB03 [22]) was 26.8%.
